Reference: ChEMBL document CHEMBL1140775, “Low-density lipoprotein (LDL)-antioxidant lignans from Myristica fragrans seeds” (Bioorg Med Chem Lett, 2008)
Activity calls are given as the source filed them. No cut-off for these calls is given here.

Experiments:
Format in all cases: functional
[1] = Antioxidant activity against LDL-oxidation by TBARS assay
Method in brief: (§1)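 Copper-mediated oxidation of human plasma LDL (120 µg/mL); oxidation quantified by TBARS formation. Mean of two independent experiments, each in duplicate.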

[2] = Antioxidant activity assessed as inhibition of copper-mediated LDL-oxidation at 20 uM by relative electrophoretic mobility method
Method in brief: (§2)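 LDL (120 µg/mL in PBS) incubated 12 h at 37 °C with 5 µM CuSO4 with or without compound. About 2.0 µg LDL protein run on 0.7% agarose gel, Coomassie-stained, densitometrically scanned; migration distance measured, protection expressed relative to native and fully oxidized LDL.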

[3] = Antioxidant activity assessed as inhibition of apoB100 fragmentation at 10 uM by SDS-PAGE method
Method in brief: (§3)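 Human LDL in PBS incubated 4 h at 37 °C with 5 µM CuSO4 with or without compound. About 2.0 µg LDL protein run on 7.5% SDS-PAGE, Coomassie-stained, densitometrically scanned; apoB-100 band area given as absorbance units per mm.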

[4] = test system: THP-1; experiment: Antioxidant activity against LDL-oxidation in human THP1 cells assessed as malondialdehyde level per mg of LDL protein at 1 uM
Method in brief: (§4)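 PMA-differentiated THP-1 macrophages incubated 24 h at 37 °C in serum-free RPMI 1640 with LDL (100 µg/mL) and 2 µM Cu2+, with or without compound. TBARS measured directly in harvested medium, expressed as MDA nmol/mg LDL protein; mean ± SD, n = 3.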

[5] = Antioxidant activity assessed as inhibition of apoB100 fragmentation at 20 uM by SDS-PAGE method; method in brief: as §3
[6] = test system: THP-1; experiment: Antioxidant activity against LDL-oxidation in human THP1 cells assessed as malondialdehyde level per mg of LDL protein at 5 uM; method in brief: as §4
[7] = Antioxidant activity against LDL-oxidation assessed as conjugated diene formation lag time at 1.0 uM
Method in brief: (§5)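 Human plasma LDL (120 µg protein/mL) oxidized with 5 µM CuSO4, with or without compound; conjugated diene formation read as absorbance at 234 nm every 10 min for 4 h. Lag time taken as elapsed time before onset of rapid conjugated hydroperoxide formation.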

[8] = Antioxidant activity assessed as inhibition of LDL-oxidation at 20 uM by TBARS assay; method in brief: as §1
[9] = Antioxidant activity assessed as inhibition of copper-mediated LDL-oxidation at 10 uM by relative electrophoretic mobility method; method in brief: as §2
[10] = Antioxidant activity against LDL-oxidation assessed as conjugated diene formation lag time at 3.0 uM; method in brief: as §5

| IC50 [1] | SMILES | inhibition [8] | other results |
| --- | --- | --- | --- |
| 2.6 µM | COc1cc(C[C@@H](C)[C@@H](C)Cc2ccc(O)c(OC)c2)ccc1O [MESODIHYDROGUAIARETIC ACID] | 93% | inhibition [2]: 82%; inhibition [3]: 54%; Activity [4]: 306.3 nmol; inhibition [5]: 93%; Activity [6]: 35.2 nmol; Activity [7]: 140 min; inhibition [9]: 72% |
| 7.5 µM | COc1cc(C[C@H](C)[C@H](C)Cc2ccc3c(c2)OCO3)ccc1O [AUSTROBAILIGNAN 6] | 64.5% |  |
| 3.6 µM | COc1cc(C[C@H](C)[C@H](C)Cc2ccc(O)c(O)c2)ccc1O | 91% |  |
| 6.3 µM | COc1cc([C@@H](O)[C@H](C)[C@H](C)Cc2ccc3c(c2)OCO3)ccc1O | 45.7% |  |

The remaining lines, values behind:

| SMILES | IC50 [1] | inhibition [8] | other results |
| --- | --- | --- | --- |
| COc1cc([C@H]2c3cc4c(cc3C[C@@H](C)[C@@H]2C)OCO4)ccc1O | 7.3 µM | 40.9% |  |
| COc1cc(C(OC)C(C)C(C)Cc2ccc3c(c2)OCO3)ccc1O (centres undefined) | 7.9 µM | 28.9% |  |
| CC(C)(Sc1cc(C(C)(C)C)c(O)c(C(C)(C)C)c1)Sc1cc(C(C)(C)C)c(O)c(C(C)(C)C)c1 [PROBUCOL] | 3.1 µM | 92% | Activity [10]: 67 min |
| C[C@H](Cc1ccc2c(c1)OCO2)[C@H](C)Cc1ccc2c(c1)OCO2 |  | 0% | Activity [1]: inactive |
